Measurements from ChEMBL document CHEMBL5058577, “EUbOPEN Chemogenomics Library 2 (Multiplex)” (2022).

System: Fibroblast
Experiment: Multiplex assay against human fibroblast
Format: toxicity, cell-based
Summary of the method: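 Per cents of healthy-nucleus cells form the tubulin, mitochondrial-mass and membrane-permeability phenotype values. Live cells were stained at seeding with Hoechst33342, BioTracker Green Microtubule Cytoskeleton Dye, MitoTracker Red and Annexin V Alexa Fluor 680. After compound addition they were imaged on a CQ1 microscope at 37°C and 5% CO2, and CellPathfinder machine-learning gating split them into Hoechst high-intensity objects or normal cells, normal cells into healthy, pyknosed or fragmented nuclei, and pyknosed cells into mitotic or apoptotic.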

[1] = 12 h, 1 µM, compound concentration 1 uM, replicate 1
[2] = 12 h, 1 µM, compound concentration 1 uM, replicate 2
[3] = 12 h, 10 µM, compound concentration 10 uM, replicate 1
[4] = 12 h, 10 µM, compound concentration 10 uM, replicate 2
[5] = 24 h, 1 µM, compound concentration 1 uM, replicate 1
[6] = 24 h, 1 µM, compound concentration 1 uM, replicate 2
[7] = 24 h, 10 µM, compound concentration 10 uM, replicate 1
[8] = 24 h, 10 µM, compound concentration 10 uM, replicate 2
[9] = 48 h, 1 µM, compound concentration 1 uM, replicate 1
[10] = 48 h, 1 µM, compound concentration 1 uM, replicate 2
[11] = 48 h, 10 µM, compound concentration 10 uM, replicate 1
[12] = 48 h, 10 µM, compound concentration 10 uM, replicate 2

Cl.Cl.OCCOCCN1CCN(C(c2ccccc2)c2ccc(Cl)cc2)CC1 (configuration not stated) [HYDROXYZINE HYDROCHLORIDE]
Population Apoptotic (%) [1]: 43%
Population Fragmented Nuclei (%) [1]: 11%
Population Healthy Nuclei (%) [1]: 75%
Population Hoechst High Intensity Objects (%) [1]: 1%
Population Membrane Permeable-Phenotype (%) [1]: 0%
Population Mitochondria Different-Phenotype (%) [1]: 4%
Population Mitotic Cells (%) [1]: 56%
Population Normal (%) [1]: 98%
Population Pyknosed Nuclei (%) [1]: 13%
Population Tubulin-Different-Phenotype (%) [1]: 25%
Total Cell Count [1]: 177
Population Apoptotic (%) [2]: 51%
Population Fragmented Nuclei (%) [2]: 22%
Population Healthy Nuclei (%) [2]: 57%
Population Hoechst High Intensity Objects (%) [2]: 7%
Population Membrane Permeable-Phenotype (%) [2]: 8%
Population Mitochondria Different-Phenotype (%) [2]: 6%
Population Mitotic Cells (%) [2]: 48%
Population Normal (%) [2]: 92%
Population Pyknosed Nuclei (%) [2]: 20%
Population Tubulin-Different-Phenotype (%) [2]: 46%
Total Cell Count [2]: 155
Population Apoptotic (%) [3]: 47%
Population Fragmented Nuclei (%) [3]: 27%
Population Healthy Nuclei (%) [3]: 58%
Population Hoechst High Intensity Objects (%) [3]: 2%
Population Membrane Permeable-Phenotype (%) [3]: 0%
Population Mitochondria Different-Phenotype (%) [3]: 14%
Population Mitotic Cells (%) [3]: 52%
Population Normal (%) [3]: 97%
Population Pyknosed Nuclei (%) [3]: 14%
Population Tubulin-Different-Phenotype (%) [3]: 45%
Total Cell Count [3]: 247
Population Apoptotic (%) [4]: 40%
Population Fragmented Nuclei (%) [4]: 19%
Population Healthy Nuclei (%) [4]: 47%
Population Hoechst High Intensity Objects (%) [4]: 7%
Population Membrane Permeable-Phenotype (%) [4]: 7%
Population Mitochondria Different-Phenotype (%) [4]: 6%
Population Mitotic Cells (%) [4]: 59%
Population Normal (%) [4]: 92%
Population Pyknosed Nuclei (%) [4]: 32%
Population Tubulin-Different-Phenotype (%) [4]: 58%
Total Cell Count [4]: 178
Population Apoptotic (%) [5]: 30%
Population Fragmented Nuclei (%) [5]: 9%
Population Healthy Nuclei (%) [5]: 78%
Population Hoechst High Intensity Objects (%) [5]: 1%
Population Membrane Permeable-Phenotype (%) [5]: 2%
Population Mitochondria Different-Phenotype (%) [5]: 6%
Population Mitotic Cells (%) [5]: 70%
Population Normal (%) [5]: 98%
Population Pyknosed Nuclei (%) [5]: 12%
Population Tubulin-Different-Phenotype (%) [5]: 30%
Total Cell Count [5]: 163
Population Apoptotic (%) [6]: 44%
Population Fragmented Nuclei (%) [6]: 26%
Population Healthy Nuclei (%) [6]: 54%
Population Hoechst High Intensity Objects (%) [6]: 5%
Population Membrane Permeable-Phenotype (%) [6]: 5%
Population Mitochondria Different-Phenotype (%) [6]: 3%
Population Mitotic Cells (%) [6]: 55%
Population Normal (%) [6]: 94%
Population Pyknosed Nuclei (%) [6]: 18%
Population Tubulin-Different-Phenotype (%) [6]: 47%
Total Cell Count [6]: 154
Population Apoptotic (%) [7]: 51%
Population Fragmented Nuclei (%) [7]: 28%
Population Healthy Nuclei (%) [7]: 62%
Population Hoechst High Intensity Objects (%) [7]: 1%
Population Membrane Permeable-Phenotype (%) [7]: 1%
Population Mitochondria Different-Phenotype (%) [7]: 10%
Population Mitotic Cells (%) [7]: 48%
Population Normal (%) [7]: 98%
Population Pyknosed Nuclei (%) [7]: 9%
Population Tubulin-Different-Phenotype (%) [7]: 47%
Total Cell Count [7]: 284
Population Apoptotic (%) [8]: 36%
Population Fragmented Nuclei (%) [8]: 29%
Population Healthy Nuclei (%) [8]: 50%
Population Hoechst High Intensity Objects (%) [8]: 9%
Population Membrane Permeable-Phenotype (%) [8]: 6%
Population Mitochondria Different-Phenotype (%) [8]: 6%
Population Mitotic Cells (%) [8]: 63%
Population Normal (%) [8]: 90%
Population Pyknosed Nuclei (%) [8]: 20%
Population Tubulin-Different-Phenotype (%) [8]: 66%
Total Cell Count [8]: 198
Population Apoptotic (%) [9]: 60%
Population Fragmented Nuclei (%) [9]: 17%
Population Healthy Nuclei (%) [9]: 68%
Population Hoechst High Intensity Objects (%) [9]: 4%
Population Membrane Permeable-Phenotype (%) [9]: 0%
Population Mitochondria Different-Phenotype (%) [9]: 3%
Population Mitotic Cells (%) [9]: 39%
Population Normal (%) [9]: 95%
Population Pyknosed Nuclei (%) [9]: 13%
Population Tubulin-Different-Phenotype (%) [9]: 31%
Total Cell Count [9]: 175
Population Apoptotic (%) [10]: 42%
Population Fragmented Nuclei (%) [10]: 34%
Population Healthy Nuclei (%) [10]: 56%
Population Hoechst High Intensity Objects (%) [10]: 3%
Population Membrane Permeable-Phenotype (%) [10]: 2%
Population Mitochondria Different-Phenotype (%) [10]: 5%
Population Mitotic Cells (%) [10]: 57%
Population Normal (%) [10]: 96%
Population Pyknosed Nuclei (%) [10]: 9%
Population Tubulin-Different-Phenotype (%) [10]: 44%
Total Cell Count [10]: 155
Population Apoptotic (%) [11]: 80%
Population Fragmented Nuclei (%) [11]: 22%
Population Healthy Nuclei (%) [11]: 69%
Population Hoechst High Intensity Objects (%) [11]: 4%
Population Membrane Permeable-Phenotype (%) [11]: 0%
Population Mitochondria Different-Phenotype (%) [11]: 7%
Population Mitotic Cells (%) [11]: 19%
Population Normal (%) [11]: 95%
Population Pyknosed Nuclei (%) [11]: 8%
Population Tubulin-Different-Phenotype (%) [11]: 62%
Total Cell Count [11]: 272
Population Apoptotic (%) [12]: 37%
Population Fragmented Nuclei (%) [12]: 36%
Population Healthy Nuclei (%) [12]: 47%
Population Hoechst High Intensity Objects (%) [12]: 6%
Population Membrane Permeable-Phenotype (%) [12]: 11%
Population Mitochondria Different-Phenotype (%) [12]: 2%
Population Mitotic Cells (%) [12]: 62%
Population Normal (%) [12]: 94%
Population Pyknosed Nuclei (%) [12]: 15%
Population Tubulin-Different-Phenotype (%) [12]: 57%
Total Cell Count [12]: 200
